Screening data from PubChem BioAssay.
PP1 inh – blocks human PP1-alpha phosphatase, a PP5 counter-screen; purified PP1alpha, OMFP fluorescence; inhibition, % at 6.7 µM; 320,000 tested, 0.9% active; AID 2235;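 active means inhibition above the mean inhibition of all tested compounds plus 3 SD, computed separately for each screening campaign, cut at about 15% in these data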
UBC13 inh – human UBC13 polyubiquitination inhibition; P61088; UBC13 polyubiquitin chain formation, TR-FRET; inhibition, % at 20 µM; 330,000 tested, 0.47% active; in the data active means inhibition above about 45%, passing the limit was not always enough; inconclusive means no clear call, values can overlap the other calls
T cruzi inh – T. cruzi replication inhibition; T. cruzi beta-gal in NIH3T3, luminescence, 90 h; inhibition, % (concentration not given with the values); 300,000 tested, 1.4% active;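 active means mean inhibition across valid replicates above about 55%, limit read from the data; inconclusive means mean below that limit but half or more replicates reach it; inactive means mean below it, under half of replicates reach it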;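 further: signal also drops with host cell toxicity which is not excluded here; higher percent means less beta-gal luminescence so fewer parasites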
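System – NIH/3T3 host cells with β-galactosidase reporter T. cruzi · Doses – single 50 nL compound addition per well in DMSO · Reagent – 5000 T. cruzi trypomastigotes/well · Medium – Low-serum DMEM with 2% FBS · Timing – ≥90 h infection period, 3 h prior cell attachment · Evaluation – parasite load inhibition, % · Technique – GalScreen luminescence, 60 min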
AI-2 QS mod – modulates the Vibrio harveyi AI-2 quorum sensing system. Vibrio harveyi JMH597 AI-2 luminescence/OD600 ratio, 9 h; stronger effect = lower value; strain lacks LuxN and CqsS sensors; 0 = neutral-control median. activity change, % at 7.5 µM. 300,000 tested, 0.4% active. AID 2094; in the data active means activity change below about -75%, passing the limit was not always enough; inconclusive means no clear call, values can overlap the other calls;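 further: luminescence divided by OD600 gain over 9 h not by final OD600 alone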
pCIP destab – compounds decreasing mouse p/CIP protein stability. F442A p/CIP-EGFP cells, EGFP fluorescence, 16 h. decrease of EGFP signal, % at 10 µM. 290,000 tested, 0.01% active;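 active means EGFP signal decrease of at least 30% at 10 µM or well 3 SD below plate mean, unless failing retest; inactive means the rest, including hits failing retest or dose response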
Target sequence (Q05BA5 1-1403): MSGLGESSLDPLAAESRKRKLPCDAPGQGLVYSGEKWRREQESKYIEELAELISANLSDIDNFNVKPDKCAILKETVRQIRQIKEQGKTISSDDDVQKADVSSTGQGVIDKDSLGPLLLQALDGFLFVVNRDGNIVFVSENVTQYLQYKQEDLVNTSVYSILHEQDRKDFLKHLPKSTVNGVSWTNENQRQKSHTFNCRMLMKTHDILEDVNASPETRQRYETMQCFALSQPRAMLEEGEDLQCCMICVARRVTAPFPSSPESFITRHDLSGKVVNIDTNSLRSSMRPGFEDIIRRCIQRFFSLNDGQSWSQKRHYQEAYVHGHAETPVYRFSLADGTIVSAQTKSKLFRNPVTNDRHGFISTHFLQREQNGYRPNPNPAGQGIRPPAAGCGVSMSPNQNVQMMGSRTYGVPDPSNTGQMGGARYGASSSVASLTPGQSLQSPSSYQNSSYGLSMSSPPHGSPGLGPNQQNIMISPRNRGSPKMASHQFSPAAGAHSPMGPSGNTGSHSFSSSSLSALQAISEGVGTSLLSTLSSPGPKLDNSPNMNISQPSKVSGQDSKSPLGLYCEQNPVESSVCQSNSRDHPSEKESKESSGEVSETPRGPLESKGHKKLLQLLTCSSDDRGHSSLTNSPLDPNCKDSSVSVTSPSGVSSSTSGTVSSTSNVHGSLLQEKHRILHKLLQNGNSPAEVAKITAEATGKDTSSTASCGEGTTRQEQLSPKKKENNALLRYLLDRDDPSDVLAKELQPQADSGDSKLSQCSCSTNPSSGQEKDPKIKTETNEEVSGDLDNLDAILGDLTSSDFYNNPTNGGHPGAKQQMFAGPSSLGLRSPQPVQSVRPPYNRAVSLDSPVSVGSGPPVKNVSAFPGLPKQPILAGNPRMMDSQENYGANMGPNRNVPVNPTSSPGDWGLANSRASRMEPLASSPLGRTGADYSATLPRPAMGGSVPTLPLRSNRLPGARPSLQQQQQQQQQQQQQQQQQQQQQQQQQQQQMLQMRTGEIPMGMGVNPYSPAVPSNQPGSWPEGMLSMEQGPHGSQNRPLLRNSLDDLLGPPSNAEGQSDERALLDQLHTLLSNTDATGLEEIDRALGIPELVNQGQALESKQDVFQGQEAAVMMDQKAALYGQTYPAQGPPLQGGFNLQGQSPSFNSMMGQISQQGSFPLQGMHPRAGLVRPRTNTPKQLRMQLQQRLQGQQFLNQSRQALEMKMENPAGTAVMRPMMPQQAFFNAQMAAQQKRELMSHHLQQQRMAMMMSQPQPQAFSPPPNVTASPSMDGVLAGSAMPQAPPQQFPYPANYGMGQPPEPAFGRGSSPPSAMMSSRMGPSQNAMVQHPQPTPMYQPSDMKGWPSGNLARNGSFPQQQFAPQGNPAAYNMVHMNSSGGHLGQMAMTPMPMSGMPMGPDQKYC
A number is an active result; n = inactive; u = inconclusive; x = no result shown; ! = not active in a repeat. Most compounds without a hit are left out; they make up all but 2.8% or so of the library.

SMILES	PP1 inh	UBC13 inh	T cruzi inh	AI-2 QS mod	pCIP destab
CCn1c(=O)c(C(=O)NNC(=O)Cc2ccccc2)c(O)c2ccccc21	n	n	n	x	n
CC1(c2ccc(OC(F)F)cc2)NC(=O)N(CC(=O)Nc2ccc(OC(F)F)cc2)C1=O (stereo unspecified)	n	n	n	-92.6	n
COc1ccc(CCN2CCCC(CN(C)C(=O)c3cc(C)oc3C)C2)cc1 (stereo unspecified)	n	n	63	n	n
CCCCNC(=O)C(c1ccc(OCC(=O)OC)c(C(=O)OC)c1)N(CCc1ccccc1)C(=O)CCCCCN1C(=O)NC(c2ccc(-c3ccccc3)cc2)C(C(=O)OCc2ccccc2)=C1C (stereo unspecified)	x	x	x	x	n
N#Cc1cc(-c2ccc(Cl)cc2)cnc1Sc1ccccc1	n	n	56	n	n
COc1ccc(/C=N/NC2=NS(=O)(=O)c3ccccc32)cc1	n	n	n	n	n
O=c1oc2c(O)c(O)cc3c(=O)oc4c(O)c(O)cc1c4c23	27	x	x	x	n
COC(=O)c1cccc(NC(=O)Nc2ccc(Cl)c(Cl)c2)c1	n	n	55.2	n	n
O=S(=O)(NCC(c1cccnc1)N1CCN(c2ccc(F)cc2)CC1)c1cc(F)ccc1F (stereo unspecified)	n	n	58	n	x
O=C(COc1cc(Cl)ccc1Cl)N1CCNC1=O	x	n	x	x	x
CCN(CC)CCNC(=O)c1nn(-c2ccc(C)cc2)c(=O)c2c1c1ccccc1n2C	n	n	60	n	n
Cc1ccc(-c2cn3cccnc3n2)cc1NC(=O)c1ccc(Br)o1	n	n	n	n	n
O=C(c1ccco1)N1CCN(C(=O)c2cc(-c3ccncc3)nc3ccc(Br)cc23)CC1	n	n	56	n	x
CC(C)N(CC(=O)Nc1ccc(Cl)cc1C(F)(F)F)C(=O)CCl	n	n	82.6	n	n
COc1ccc2[nH]c(=O)c(CN(Cc3ccco3)C(c3nnnn3Cc3ccccc3)C(C)C)cc2c1 (stereo unspecified)	n	n	75.5	n	n
O=[N+]([O-])c1ccccc1/C=N/N1CCN(c2ccncc2S(=O)(=O)N2CCCCC2)CC1	n	n	76.3	n	n
O=C(Nc1ccc(Cl)cc1)Nc1csc([N+](=O)[O-])c1	n	n	n	-83	n
O=C(CSc1ccc(-c2nc3ccccc3[nH]2)cn1)Nc1ccc(S(=O)(=O)N2CCCC2)cc1	n	n	n	n	n
CC(=O)c1cccc(CN2CCCCC2C(=O)Nc2ccc(Oc3ccccc3)nc2)c1 (stereo unspecified)	n	n	n	n	n
COC(=O)c1ccc(-n2ccnc2)cc1	n	n	n	n	n
CCOC(=O)C1(Cc2cccc(OC)c2)CCCN(Cc2c(C)nn(C(C)C)c2C)C1 (stereo unspecified)	n	n	64.3	n	n
O=C(Cn1c2[n+](c3ccc(C(F)(F)F)cc31)CCCCC2)c1ccc2c(c1)OCCO2	n	n	68	n	n
CCN(CC)CCNC(=O)c1cc2c(=O)n(C)c3ccccc3c2n1C	n	48	n	n	n
O=S1(=O)N=C(N/N=C/c2ccccn2)c2ccccc21	n	n	n	-85.7	n
Cc1ccc(C(CNS(=O)(=O)c2ccc(Br)cc2)N2CCN(C)CC2)cc1 (stereo unspecified)	n	n	n	n	x
SMILES	PP1 inh	UBC13 inh	T cruzi inh	AI-2 QS mod	pCIP destab
N#Cc1nc(-c2cccs2)oc1NCc1ccco1	n	n	n	n	n
Cc1sc(N/N=C/c2cc([N+](=O)[O-])ccc2O)nc1-c1ccccc1	n	n	n	n	n
COc1ccccc1N(CC(O)Cn1c2ccccc2c2ccccc21)S(=O)(=O)c1ccccc1 (stereo unspecified)	n	n	63	n	n
O=C(NCCCn1ccnc1)c1ccc(-c2ccccc2)cc1	n	n	n	n	n
O=C(Nc1cc(Sc2nc3ccccc3s2)cc([N+](=O)[O-])c1)c1ccccc1F	n	n	65.4	n	n
CCOc1ccc(CCNC(=O)c2ccc(=O)[nH]c2)cc1OCC	n	n	n	n	n
O=C(Nc1nc2ccccc2s1)NC1CCCCC1	n	n	n	n	n
COc1cc(C)c(C(=O)CC(=O)c2c(C)cc(OC)cc2C)c(C)c1	n	n	66	n	x
COc1cccc(/C=N/Nc2cc(Cl)nc(C)n2)c1O	n	n	n	n	n
Cc1ccc(/C=C/C(=O)c2ccccc(=O)c2O)cc1C	n	x	59	n	n
O=C(CN1CCCC1)Nc1ccc(Br)cc1[N+](=O)[O-]	n	n	n	n	n
COc1ccc2c(c1)Cc1sc(NC(=O)c3cccs3)nc1-2	n	n	55	n	n
O=C(O)CCCCCn1c(SCC(=O)Nc2ccc(F)cc2)nc2ccsc2c1=O	n	n	n	n	n
Fc1ccc(N/N=C/c2ccc(N3CCOCC3)cc2)c(F)c1	n	n	65	n	n
CCOCCCNC(=O)/C(C#N)=C/c1ccc([N+](=O)[O-])o1	n	n	74.3	-83.4	n
CN(C)S(=O)(=O)c1ccc(NC(=O)N2CCN(c3cccc(C(F)(F)F)c3)CC2)cc1	n	n	55	n	n
CC1=CC(=O)C(C(C)C)=C/C1=C(\c1cc(C(C)C)c(OP(=O)(O)O)cc1C)c1ccccc1C(=O)O	15	n	n	n	n
CCCCCC(=O)NC(=S)NC1C2CC3CC(C2)CC1C3 (stereo unspecified)	n	n	n	n	n
COc1ccccc1N1CCN(CCN2C(=O)C3CCCN3C2=O)CC1 (stereo unspecified)	n	n	n	n	n
COc1ccccc1C(=O)OCC(=O)Nc1ccccc1OC(F)F	n	n	n	n	n
CS(=O)(=O)N(Cc1nc(-c2ccc(F)cc2)no1)c1ccccc1Cl	n	n	x	x	x
COc1ccc(Cn2cc(C(=O)c3ccccc3)c(=O)c3cc(OC)ccc32)cc1	n	n	n	n	n
CN(CCCC[C@H](CNCc1ccc(-c2ccccc2)cc1)N1C[C@H](c2ccccc2)N(CCc2ccc(Cl)c(Cl)c2)C(=O)C1=O)Cc1ccc(-c2ccccc2)cc1	x	x	x	x	n
Cc1ccc(OC(C)C(=O)N(Cc2cccs2)C2CCS(=O)(=O)C2)cc1C (stereo unspecified)	n	n	n	n	n
COc1nc(Nc2ccc(O)cc2)nc(OC(C(F)(F)F)C(F)(F)F)n1	n	n	n	n	n
SMILES	PP1 inh	UBC13 inh	T cruzi inh	AI-2 QS mod	pCIP destab
COc1ccc(CCN2CCCC(CN(C)C(=O)c3ccoc3C)C2)cc1 (stereo unspecified)	n	n	n	n	n
Clc1cccc(CN2CCCCCC2)c1	n	n	n	n	n
CCOC(=O)c1sc(-c2ccccc2)cc1NC(=O)Nc1ccccc1	n	x	55	n	n
Oc1ccc(CNc2ccc(F)cc2)c2cccnc12	n	n	55	n	n
CC(C)(C)c1cc(C(c2cccnc2)N2CCN(CCO)CC2)cc(C(C)(C)C)c1O (stereo unspecified)	n	n	61	n	n
COc1ccc(NC(=O)CN(C)C(=O)CCNS(=O)(=O)c2ccc(Br)cc2)cc1	n	n	n	n	n
Cc1ccc(C(=O)O/N=C(\N)Cc2cccs2)c(Cl)c1	n	n	n	-89	n
Cc1cccc(C)c1NC(=O)CNC(=O)CCCN1C(=O)c2cccc3cccc(c23)C1=O	n	n	x	x	x
CC(C)(C)C(C(Oc1ccc(Cl)cc1)n1cncn1)n1nnnc1C(c1cccc(Cl)c1)N1CCCCC1 (stereo unspecified)	n	n	55	n	n
COc1cc2c(cc1OC)CN(C(=O)c1ccc3[nH]c(C)c(C)c3c1)CC2	n	n	n	n	n
